Screening data: PubChem BioAssay, several laboratories
Apaf1 inhib – blocks human Apaf-1 apoptosome activity; O14727; reconstituted apoptosome caspase-3 activity, DEVD-Rh110 fluorescence; inhibition, % at 20 µM; actives 0.71% (n = 330,000); active = inhibition of at least 40% at 20 µM;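 also: plate controls were DMSO wells for no effect and DEVD-CHO caspase inhibitor wells for full effect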
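Material: reconstituted apoptosome with Apaf-1, cytochrome c, caspase-9, procaspase-3, dATP. Technique: Rh110 fluorescence intensity. Buffer or medium: pH 7.5 Hepes buffer with CHAPS, BSA, DTT. Times: 30 min plus 50 min, RT.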
TDP2 inh – TDP2 (human) inhibition, absorbance primary screen; AID 720702; actives 0.34% (n = 370,000); inhibition, % at 12.8 µM; recombinant TDP2, T5PNP hydrolysis, p-nitrophenol absorbance 415 nm;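 active = inhibition above the mean of all tested compounds plus 3 SD, set per campaign, cut at about 25% in these data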;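 also: 0% = DMSO with enzyme and 100% = buffer with substrate but no TDP2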
Target sequence (O95551 whole entry, looked up): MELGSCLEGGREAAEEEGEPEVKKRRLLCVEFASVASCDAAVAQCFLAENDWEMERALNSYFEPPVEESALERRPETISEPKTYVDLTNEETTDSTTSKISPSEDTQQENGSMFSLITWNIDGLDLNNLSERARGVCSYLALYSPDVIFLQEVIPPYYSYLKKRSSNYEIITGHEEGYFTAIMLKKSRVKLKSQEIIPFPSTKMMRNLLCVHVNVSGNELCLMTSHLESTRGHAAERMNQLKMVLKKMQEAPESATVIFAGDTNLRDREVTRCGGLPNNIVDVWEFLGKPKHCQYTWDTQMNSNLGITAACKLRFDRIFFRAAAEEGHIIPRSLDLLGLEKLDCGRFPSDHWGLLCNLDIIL
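System – recombinant human TDP2 · Amount – 120 nM TDP2 per well · Buffer or medium – Mg2+-containing Tris-HCl buffer, pH 7.5 · Reagent – T5PNP substrate, 5 mM · Dosing – 12.8 µM single point, 1% DMSO · Incubation – 2 h at 37 °C · Measured by – epi absorbance · Read-out basis – percent inhibition · Benchmarks – high control without enzyme, low control DMSO plus TDP2 · Repeats – singlicate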
GSTO1 counter – counter-screen for RBBP9 inhibitors: inhibitors of human GSTO1. P78417. inhibition, % at 5.96 µM. recombinant GSTO1, activity-based probe fluorescence polarization. actives 1.1% (n = 300,000). AID 1974;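 active = inhibition above the campaign mean inhibition plus 3 SD, cut at about 35% in these data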;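 also: 0% = GSTO1-1 with DMSO and 100% = wells lacking GSTO1-1 enzyme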
Target sequence (P78417 whole entry, looked up): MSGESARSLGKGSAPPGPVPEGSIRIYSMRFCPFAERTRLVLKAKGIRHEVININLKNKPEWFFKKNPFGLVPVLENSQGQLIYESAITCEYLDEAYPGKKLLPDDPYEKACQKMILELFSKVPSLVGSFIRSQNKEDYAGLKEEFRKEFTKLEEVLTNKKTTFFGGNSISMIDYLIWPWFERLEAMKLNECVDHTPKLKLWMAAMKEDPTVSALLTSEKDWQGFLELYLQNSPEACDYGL
PRMT1 FP inh – blocks human protein arginine methyltransferase 1. Q99873. recombinant PRMT1, activity-based probe fluorescence polarization. inhibition, % at 2.79 µM. actives 1.3% (n = 370,000). AID 652257;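 active = inhibition above about 21% made by adding two undisclosed values, limit read from the data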
PAD4 FP inh – inhibitors of human PAD4; recombinant PAD4, RCA probe fluorescence polarization; inhibition, % at 6.36 µM; actives 0.41% (n = 330,000);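 active = percent inhibition above a cutoff equal to the mean of all tested compounds plus 3 SD, cut at about 15% in these data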;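 also: 0% = PAD4 with RCA probe and DMSO and 100% = probe without PAD4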
* hit, by the source's call. This is a sample that favours compounds with a hit; in the whole collection about 2.6% have one here.

How did COC(CNC(=O)c1cccnc1)OC do in these assays?
Apaf1 inhib: -4; TDP2 inh: -3; GSTO1 counter: 3; PRMT1 FP inh: 2; PAD4 FP inh: 0

Results for NC(=S)c1ccc[n+]([O-])c1 ?
TDP2 inh: -10; PRMT1 FP inh: 59*

Results for CCCCSc1nc2c([nH]1)c(=S)n(C)c(=O)n2C ?
TDP2 inh: -3; PRMT1 FP inh: 1

What do the screens show for `Fc1ccc(NC(=S)Nc2cccc3ccccc23)cc1`?
Apaf1 inhib: 85*; TDP2 inh: 6; GSTO1 counter: -2; PRMT1 FP inh: 7; PAD4 FP inh: -2

How did COc1ccc(Cn2cc(CN3CC(N4CCN(CCN(C)C)CC4)CS3(=O)=O)nn2)cc1 (stereo unspecified) do in these assays?
TDP2 inh: 7; PRMT1 FP inh: 1

Results for O=C(O)c1cc(Nc2cc(Cl)c3nonc3c2[N+](=O)[O-])ccc1O ?
Apaf1 inhib: 16; TDP2 inh: -13; GSTO1 counter: 36*; PRMT1 FP inh: 65*; PAD4 FP inh: 6

How did CCOCC(=O)NC(=O)N1C[C@H]2CON(C)[C@H]2C[C@H]1c1ccc(OC)cc1 do in these assays?
TDP2 inh: 4; PRMT1 FP inh: 0

Results for CCN1CCN(c2nc3c(C)cccn3c(=O)c2/C=C(\C#N)C(=O)NCCOC)CC1 ?
Apaf1 inhib: 10; TDP2 inh: -22; GSTO1 counter: 0; PRMT1 FP inh: 23*; PAD4 FP inh: -7

Results for COC(=O)C1CN(Cc2ccc(Cl)cc2)CCS(=O)(=O)N1Cc1cn(Cc2ccc(OC)cc2)nn1 (stereo unspecified) ?
TDP2 inh: -14; PRMT1 FP inh: -2

Results for Nn1c(SCC(=O)NC2CCCCC2)nnc1-c1cc(-c2ccccc2)n[nH]1 ?
TDP2 inh: 9; PRMT1 FP inh: -5

How did CSc1ccc(-c2sc(Nc3cccc4ccccc34)n[n+]2-c2ccccc2)cc1 do in these assays?
Apaf1 inhib: 5; TDP2 inh: 5; GSTO1 counter: 37*; PRMT1 FP inh: 5; PAD4 FP inh: -9

Results for CC(C)n1c(SCCCc2ccccc2)nc2c1c(=O)[nH]c(=O)n2C ?
TDP2 inh: -9; PRMT1 FP inh: 22*

Results for COc1ccc(CCN2C(=O)CC(Cc3ccc(C)cc3)C2=O)cc1OC (stereo unspecified) ?
Apaf1 inhib: -10; TDP2 inh: -3; GSTO1 counter: -3; PRMT1 FP inh: 3; PAD4 FP inh: -5

What do the screens show for `CCCc1cc(C(=O)Nc2cccc(C(C)=O)c2)no1`?
Apaf1 inhib: 16; TDP2 inh: -4; GSTO1 counter: 36*; PRMT1 FP inh: -5; PAD4 FP inh: 5

How did Cc1ccc(S(=O)(=O)Nc2ccc3c(c2)n(C)c(=O)n3C)cc1 do in these assays?
Apaf1 inhib: 5; TDP2 inh: -2; GSTO1 counter: -1; PRMT1 FP inh: 3; PAD4 FP inh: -2

Results for CSC1=NSC2=NC(=O)/C(=C/c3coc4ccc(O)cc4c3=O)C(=N)N12 ?
Apaf1 inhib: -12; TDP2 inh: 10; GSTO1 counter: -40; PRMT1 FP inh: 25*; PAD4 FP inh: -24

How did O=C(O)CN1C(=O)/C(=C\c2cc(Br)ccc2OCc2ccc([N+](=O)[O-])cc2)SC1=S do in these assays?
Apaf1 inhib: 18; TDP2 inh: 3; GSTO1 counter: -2; PRMT1 FP inh: 24*; PAD4 FP inh: -5

How did CCC(C)N(CC(=O)Nc1cccc(C)c1C)C(=O)CCl (stereo unspecified) do in these assays?
Apaf1 inhib: -15; GSTO1 counter: 52*; PAD4 FP inh: 1

How did CC(=O)NCC(=O)OCN1C(=O)c2ccccc2C1=O do in these assays?
Apaf1 inhib: -3; TDP2 inh: -17; GSTO1 counter: 36*; PRMT1 FP inh: 0; PAD4 FP inh: -1

How did Cc1ccc2ccc(C(Nc3ccccn3)c3ccccc3)c(O)c2n1 (stereo unspecified) do in these assays?
Apaf1 inhib: 11; TDP2 inh: -10; GSTO1 counter: 1; PRMT1 FP inh: 7; PAD4 FP inh: -1

How did CC1CCCCN1Cc1c(O)ccc2c(=O)c(-c3nc4ccccc4s3)c(N)oc12 (stereo unspecified) do in these assays?
Apaf1 inhib: 14; TDP2 inh: -10; GSTO1 counter: 7; PRMT1 FP inh: 1; PAD4 FP inh: -2

What do the screens show for `COc1ccc(NCc2nnc(SCC(=O)c3ccc(C)cc3)o2)cc1`?
Apaf1 inhib: 16; TDP2 inh: 6; GSTO1 counter: 30; PRMT1 FP inh: 7; PAD4 FP inh: -3

How did COCCn1c(C)cc(/C=C2\NC(=S)N(C)C2=O)c1C do in these assays?
Apaf1 inhib: -2; TDP2 inh: -5; GSTO1 counter: 6; PRMT1 FP inh: 22*; PAD4 FP inh: -1

Results for Oc1c(Br)cc(Br)c(/C=N/n2c(-c3ccccc3)n[nH]c2=S)c1Br ?
Apaf1 inhib: 26; TDP2 inh: 0; GSTO1 counter: -15; PRMT1 FP inh: 23*; PAD4 FP inh: -6

Results for CC(C)n1ncc2c(C(=O)Nc3ccc(S(N)(=O)=O)cc3)cc(C3CC3)nc21 ?
Apaf1 inhib: 75*; TDP2 inh: 6; PRMT1 FP inh: 3; PAD4 FP inh: -7

Results for CS(=O)(=O)N1CCC(C(=O)Nc2cccc(Br)c2)CC1 ?
Apaf1 inhib: -3; TDP2 inh: 10; GSTO1 counter: 2; PRMT1 FP inh: -1; PAD4 FP inh: -2

What do the screens show for `CC(Sc1ccccc1)C(=O)NNC(=O)c1ccncc1` (stereo unspecified)?
Apaf1 inhib: 3; TDP2 inh: 3; GSTO1 counter: -8; PRMT1 FP inh: 21*; PAD4 FP inh: -7

How did Oc1ccc(/C=N/N2CCOCC2)c(O)c1O do in these assays?
Apaf1 inhib: 21; TDP2 inh: 0; GSTO1 counter: 38*; PRMT1 FP inh: 8; PAD4 FP inh: 14

What do the screens show for `Cc1cc(NC(=S)Nc2cccc3ccccc23)n[nH]1`?
Apaf1 inhib: -3; TDP2 inh: -8; GSTO1 counter: 10; PRMT1 FP inh: 23*; PAD4 FP inh: -1

Results for O=C(Nc1ccc(N2CCOCC2)cc1)c1ccc2ncsc2c1 ?
Apaf1 inhib: 4; TDP2 inh: -3; PRMT1 FP inh: 22*; PAD4 FP inh: 1

Results for COc1ccc(NC(=O)CSc2nc3[nH]c(=O)cc(O)c3s2)c(OC)c1 ?
Apaf1 inhib: 2; TDP2 inh: 7; PRMT1 FP inh: 9; PAD4 FP inh: -3

What do the screens show for `N#Cc1ccc2nc(-c3ccc(CN4CCC(c5nc6ccccc6[nH]5)CC4)cc3)c(-c3ccccc3)nc2c1`?
TDP2 inh: 7; PRMT1 FP inh: -7

What do the screens show for `CC(=O)N1CCCN(S(=O)(=O)c2ccc3c(c2)n(C)c(=O)c(=O)n3C)CC1`?
TDP2 inh: 13; PRMT1 FP inh: -5

Results for COc1ccc2cc1Oc1ccc(cc1)C[C@H]1c3c(cc(OC)c4c3Oc3c(ccc5c3[C@H](C2)N(C)CC5)O4)CCN1C ?
Apaf1 inhib: 59*; PAD4 FP inh: -4

What do the screens show for `Oc1ccc(N=C/C=C/c2cccc(Br)c2)cc1-c1nc2ccccc2s1`?
Apaf1 inhib: 5; GSTO1 counter: 35*; PAD4 FP inh: 0
